Compound activity (PubChem)
TRPC4 act: TRPC4 (mouse) channel activation; Q9QUQ5; HEK293 TRPC4beta/mu-opioid, Fluo4 calcium fluorescence; hits give high values; B-score at 10 µM; 0.49% of 310,000 active; AID 2237;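 active = B-score above 5 SD of library B-scores, and initial fluorescence ratio not above library mean plus 5 SD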;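 note: positive B-score marks a calcium rise read as TRPC4 activation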
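Assay system – TRPC4beta and mu-opioid receptor HEK293 stable cells · Measured by – Fluo4 fluorescence, kinetic · Schedule – dye loading 45 min room temperature, 110 s kinetic read · Read-out – B-scored integrated calcium fluorescence ratio · Controls – buffer and maximal DAMGO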
TRPC4 potent: TRPC4 (mouse) allosteric potentiation; Q9QUQ5; HEK293 TRPC4beta/mu-opioid, DAMGO EC20, Fluo-4 Ca2+ flux; hits give high values; B-score at 10 µM; 0.42% of 310,000 active; AID 2227;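 active = B-score of calcium response area above 5 SD of library B-scores, with initial fluorescence ratio within 5 SD of library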;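 note: B-score of integrated fluorescence ratio over time as area under calcium response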
TRPC6 activator: activates the mouse TRPC6 cation channel; AID 2550; HEK293-TRPC6 membrane potential dye fluorescence; hits give high values; Q61143; 0.13% of 310,000 active; B-score at 10 µM;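 active = B-score of the integrated fluorescence ratio above library mean plus 3 SD, and starting fluorescence ratio within library mean plus 5 SD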;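 note: higher score means more depolarization so channel activation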
Target sequence (Q61143 whole entry, looked up): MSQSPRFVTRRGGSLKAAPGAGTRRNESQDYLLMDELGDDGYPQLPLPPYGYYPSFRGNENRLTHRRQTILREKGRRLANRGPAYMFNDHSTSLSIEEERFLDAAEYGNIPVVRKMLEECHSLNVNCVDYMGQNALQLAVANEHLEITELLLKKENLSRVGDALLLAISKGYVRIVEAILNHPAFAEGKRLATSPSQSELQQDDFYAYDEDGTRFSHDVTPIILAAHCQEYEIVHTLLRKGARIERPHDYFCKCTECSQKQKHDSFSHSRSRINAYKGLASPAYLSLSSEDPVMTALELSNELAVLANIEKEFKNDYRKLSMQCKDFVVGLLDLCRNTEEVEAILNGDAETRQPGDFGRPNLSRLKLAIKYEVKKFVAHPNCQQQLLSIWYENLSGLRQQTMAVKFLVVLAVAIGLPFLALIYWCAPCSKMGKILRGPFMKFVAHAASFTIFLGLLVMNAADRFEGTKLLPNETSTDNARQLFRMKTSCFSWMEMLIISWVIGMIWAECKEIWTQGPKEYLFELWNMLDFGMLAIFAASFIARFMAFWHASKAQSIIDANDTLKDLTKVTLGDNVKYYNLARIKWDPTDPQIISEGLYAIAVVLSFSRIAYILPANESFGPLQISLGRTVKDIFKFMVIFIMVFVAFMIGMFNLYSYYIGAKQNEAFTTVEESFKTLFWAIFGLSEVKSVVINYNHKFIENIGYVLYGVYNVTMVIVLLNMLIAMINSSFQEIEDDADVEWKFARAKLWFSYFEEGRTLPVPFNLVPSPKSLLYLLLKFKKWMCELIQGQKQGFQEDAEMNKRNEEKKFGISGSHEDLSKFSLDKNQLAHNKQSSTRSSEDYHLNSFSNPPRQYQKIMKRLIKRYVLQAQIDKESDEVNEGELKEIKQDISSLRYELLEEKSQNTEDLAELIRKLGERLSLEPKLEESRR
TRPC4 inh: blocks the mouse TRPC4 cation channel; AID 2247; B-score at 10 µM; Q9QUQ5; HEK293 TRPC4beta/mu-opioid, DAMGO-evoked Fluo4 calcium flux; hits give low values; 0.39% of 300,000 active;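 active = B-score over 3 SD under the library average, no early fluorescence shift, positive overall ratio signal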
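material = TRPC4beta/mu-opioid receptor HEK293 cell line | probe or stimulus = sequential submaximal and maximal DAMGO stimulation | compound dosing = one concentration per compound | measured by = Fluo4 Ca2+ flux fluorescence | evaluation = integrated fluorescence ratio relative to baseline, converted to per-well B score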
TRPC6 inh: mouse TRPC6 channel inhibition; HEK293-TRPC6, membrane potential dye, ACh-evoked depolarization; hits give low values; B-score at 10 µM; 1.1% of 310,000 active;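 active = B-score under library mean minus 3 SD, initial fluorescence not abnormally high, positive integrated signal ratio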;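 note: B-score derived from integrated fluorescence ratio over the kinetic read; more negative B-score means stronger inhibition of depolarization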
TRPC4 sel inh 2: mouse TRPC4 off-target activity of TRPC6 inhibitors, second screen; shares compounds with TRPC6 inh; HEK293 TRPC4/MOR, membrane potential dye fluorescence; channel activated by saturating DAMGO dose; inhibition, % at 10 µM; 42% of 920 active;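 active = compounds whose fluorescence signal differed from control wells by over 3 SD, either direction, in both duplicate plates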
TRPC4 spec: mouse TRPC4 off-target activity of TRPC6 inhibitors. shares compounds with TRPC6 inh. HEK293 TRPC4/mu-opioid, membrane potential fluorescence. activity change, negative = inhibition, % at 10 µM. 61% of 920 active. AID 2777;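 active = rise or fall in signal beyond 3 SD of buffer-only wells in both replicate plates, either sign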;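 note: integrated kinetic ratio of fluorescence range over baseline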
HEK293 MPD ctr 2-1: second counter-screen for TRPC6 inhibitors: parental HEK293 cells; shares compounds with TRPC6 inh; parental HEK293 membrane potential dye fluorescence; maximal acetylcholine challenge after compound addition; signal change vs control, % at 10 µM; 31% of 920 active; AID 2779;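 active = membrane potential signal moving either way by over 3 SD of the maximum-effect control, in both duplicate plates, meaning non-specific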
HEK293 MPD ctr-1: parental HEK293 nonspecific activity of TRPC6 inhibitors. shares compounds with TRPC6 inh. 60% of 920 active. AID 2780. parental HEK293 membrane potential dye fluorescence. membrane potential signal change, % at 10 µM;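 active = membrane potential signal shifting up or down by more than 3 SD of buffer-only wells, on both duplicate plates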
HEK293 MPD ctr-2: parental HEK293 nonspecific activity of TRPC6 modulators. shares compounds with TRPC6 inh. membrane potential dye fluorescence. membrane potential signal change, % at 10 µM. 51% of 2,400 active. AID 488924;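 active = membrane potential signal moves up or down beyond 5 SD from buffer-only wells, on both duplicate plates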
HEK293 MPD ctr 2-2: second check of TRPC6 modulator effects in parental HEK293 cells; shares compounds with TRPC6 inh; membrane potential dye fluorescence; after compound, maximal acetylcholine stimulation; inhibition, % at 10 µM; 14% of 2,400 active;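 active = membrane potential signal drops by more than 5 SD from the mean control signal, in both duplicate plates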;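 note: plate controls were acetylcholine ECmax control wells for no effect and buffer only wells for full effect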
TRPC4 ctr mod: tests whether TRPC6 modulators also affect mouse TRPC4; percent change from control (negative = decrease, positive = increase), % at 10 µM; HEK293 TRPC4/mu-opioid, membrane potential fluorescence; shares compounds with TRPC6 inh; 69% of 2,400 active;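 active = membrane potential signal moved up or down beyond 5 SD of buffer control wells, in both duplicate plates, actives on both sides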;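 note: plate controls were assay buffer wells for no effect and DAMGO maximal-effect wells for full effect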
TRPC4/MOR inh 2: second check of whether TRPC6 modulators also affect mouse TRPC4. HEK293 TRPC4/mu-opioid, membrane potential dye fluorescence; stimulated with maximal-effect DAMGO. 55% of 2,400 active. AID 488928. shares compounds with TRPC6 inh. inhibition, % at 10 µM;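 active = drop in membrane potential signal beyond 5 SD of the control wells in both duplicate plates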;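 note: TRPC4 counter screen for TRPC6 hits run under conditions tuned for TRPC6 not TRPC4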
TRPC6 inh conf: mouse TRPC6 inhibitor confirmation; shares compounds with TRPC6 inh; HEK293-TRPC6, membrane potential dye, ACh-evoked depolarization; inhibition, % at 10 µM; 43% of 3,300 active; AID 488960;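 active = fluorescence ratio falls more than 5 SD below the full-stimulation control mean, in both duplicate runs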;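 note: integrated fluorescence ratio of peak minus minimum over baseline after agonist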
TRPC6 act conf: mouse TRPC6 activator confirmation; shares compounds with TRPC6 inh; HEK293-TRPC6 membrane potential dye fluorescence, FDSS; activation, % at 10 µM; 11% of 2,800 active; AID 488961;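 active = ratio signal rise beyond 5 SD above unstimulated control wells' mean, seen in both duplicate runs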;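 note: plate controls were buffer EC0 wells for no effect and acetylcholine ECmax response for full effect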
* = called active by the depositor; i = inactive; x = no result shown; + = active, no number; ! = a repeat was not active. This is a sample that favours compounds with a hit; in the whole collection about 2.3% have one here.

SMILES	TRPC4 act	TRPC4 potent	TRPC6 activator	TRPC4 inh	TRPC6 inh	HEK293 MPD ctr-2	HEK293 MPD ctr 2-2	TRPC4 ctr mod	TRPC4/MOR inh 2	TRPC6 inh conf	TRPC6 act conf	others
COc1cc(/C=C(\C#N)c2nc3ccccc3o2)ccc1O	78*	i	63*	i	i	+	i	290%*	i	i	362%*
COc1ccc(NC(=S)N2CCCN(Cc3cccc(Cl)c3)C2)cc1	i	i	i	i	i	x	x	x	x	x	x
CCN1C(=O)/C(=C/C=C2/Sc3ccccc3N2CCO)SC1=S	i	i	i	i	i	x	x	x	x	x	x
O=C(COc1ccc2c3c(c(=O)oc2c1)CCC3)NCc1ccccn1	i	i	i	i	-6.1*	i	i	i	i	i	i
COc1ccc(-c2nc(C(=O)NCCCN3CCOCC3)cc3c2[nH]c2ccccc23)cc1OC	i	i	i	i	-5.6*	i	i	-18%*	67%*	46%*	i
COc1ccc(/C(C)=N/NC(=O)CNC(=O)c2cccnc2)c(OC)c1	i	i	i	i	i	x	x	x	x	x	x
COc1ccc(-c2cn[nH]c2-c2ccc(OC)cc2O)cc1	i	i	i	i	-5.2*	i	i	-14%*	48%*	i	i
CN1\C(=C/C=C/C=C/C=[N+](C)C)C(C)(C)c2ccccc21	i	i	i	i	-5.2*	533%*	i	-20%*	32%*	48%*	i
CC(C)C[C@H](NC(=O)[C@@H]1Cc2ccccc2CN1)C(=O)Nc1ccc(C(C)C)cc1	i	i	i	i	-5.2*	i	i	-12%*	68%*	i	i
Cc1ccc(S(=O)(=O)CCC(=O)NCc2ccco2)cc1	i	i	i	i	i	x	x	x	x	x	x
COc1cc(/C=C2\SC(=S)N(NS(=O)(=O)c3ccc(C)cc3)C2=O)ccc1O	i	i	23*	i	i	614%*	i	90%*	29%*	i	110%*
Cc1ccc(S(=O)(=O)NCCNC(=O)c2ccc(C)nc2)cc1	i	i	i	i	-6.3*	i	i	i	i	i	x
CCOC(=O)c1cc2c(=O)n3ccccc3nc2n(CCOC)c1=NC(=O)c1ccncc1	i	i	i	i	i	x	x	x	x	x	x
COc1ccc(OCC(=O)N2CCC3(CC2)CC(=O)c2ccccc2O3)cc1	i	i	i	i	i	x	x	x	x	x	x
Cc1cc(C)nc(NS(=O)(=O)c2ccc(NC(=O)CSc3nc(-c4ccccc4)c(C#N)c(=O)[nH]3)cc2)n1	i	i	13*	i	i	i	i	10%*	i	i	81%*
CCN(C(=O)c1nn(-c2ccc(OC)cc2)c(=O)c2c1c1ccccc1n2C)c1ccc(OC)cc1	i	i	i	i	i	x	x	x	x	x	x
CCOc1cc(N2CCOCC2)c(OCC)cc1NC(=O)COC(=O)CCn1c(C)csc1=O	i	i	i	i	i	x	x	x	x	x	x
O=C(c1ccco1)N1CCN(c2ccc(N3CCCCC3)nn2)CC1	i	i	i	i	i	x	x	x	x	x	x
Nc1[nH]n2c(=O)cc(-c3ccccc3)nc2c1N=Nc1ccccc1	i	i	i	i	-8*	x	x	x	x	77%*	i	TRPC4 sel inh 2=50%*;TRPC4 spec=-20%*;HEK293 MPD ctr 2-1=i;HEK293 MPD ctr-1=-316%*
CCOc1ccc(-c2nnc(-c3ccncc3)o2)cc1OCC	i	i	i	i	-5.5*	-173%*	i	-36%*	32%*	i	i
Cc1cc(N2CCN(c3ccccc3)CC2)nc2ccccc12	i	i	i	i	i	x	x	x	x	x	x
COc1ccccc1CN1CCN(C(CC(C)C)c2nnnn2Cc2cccs2)CC1 (stereo not given)	i	i	i	i	-7.2*	x	x	x	x	i	x	TRPC4 sel inh 2=9.5%*;TRPC4 spec=47%*;HEK293 MPD ctr 2-1=231%*;HEK293 MPD ctr-1=18%*
OCCN=c1cc(-c2ccccc2)oc2ccc(Cl)cc12	i	i	i	i	-8.8*	x	x	x	x	55%*	i	TRPC4 sel inh 2=67%*;TRPC4 spec=-28%*;HEK293 MPD ctr 2-1=i;HEK293 MPD ctr-1=-356%*
COc1ccc(Nc2ccnc3ccccc23)cc1	i	i	i	i	-8.5*	x	x	x	x	54%*	i	TRPC4 sel inh 2=54%*;TRPC4 spec=-25%*;HEK293 MPD ctr 2-1=i;HEK293 MPD ctr-1=-284%*
COC(=O)c1ccc(C(=O)OC)c(NC(=S)N2CCN(c3ccccn3)CC2)c1	i	i	i	i	i	x	x	x	x	x	x
Cc1ccc(S(=O)(=O)NCCc2ccncc2)cc1C	i	i	i	i	i	x	x	x	x	x	x
COc1ccc(/C(C)=N/NC(=O)CNC(=O)/C=C\c2ccccc2)c(OC)c1	i	i	i	i	i	x	x	x	x	x	x
COc1ccc2c(c1)c(C(O)CN1CCN(Cc3ccc4c(c3)OCO4)CC1)c(C)n2C (stereo not given)	i	i	i	i	-6.3*	i	i	-9.5%*	68%*	52%*	i
O=C(CCCCCNC(=O)N1CCn2c1nc1ccccc12)NCc1ccc(F)cc1	i	i	i	i	i	x	x	x	x	x	x
